Test results taken from ChEMBL document CHEMBL1914355, “Discovery of new orally active prostaglandin D2 receptor antagonists” (Bioorg Med Chem, 2011).
≈ marks a conversion by molar mass, not a printed value.

What was measured:
Prostacyclin receptor = Prostacyclin receptor (Homo sapiens, UniProt P43119); assay: Displacement of [3H]Iloprost from human prostanoid IP receptor expressed in CHO cells after 30 mins by liquid scintillation counting; format: cell-based
Outline: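 Membranes from CHO cells stably expressing hIP were incubated with 5.0 nM [³H]iloprost and graded compound concentrations in 50 mM Tris-HCl (1 mM EDTA, 10 mM MgCl₂, pH 7.5) for 30 min at room temperature. Filters (GF/B) were washed with ice-cold Tris/NaCl pH 7.5, dried 60 min at 60 °C, and counted. Nonspecific binding used excess unlabeled iloprost. Ki = IC50/(1+[L]/Kd).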

[1] = Kinetic solubility of the compound; format: physicochemical; details: read-out: Kinetic_solubility
[2] = molecular target: T1, Prostaglandin D2 receptor (Homo sapiens, UniProt Q13258); assay: Antagonist activity at prostanoid DP receptor in human platelet rich plasma assessed as inhibition of PGD2-induced intracellular cAMP production after 10 mins by enzyme immunoassay; format: functional, cell-based; details: in the assay text read “after 15 mins” for “after 10 mins”
T1 sequence (Q13258 whole entry): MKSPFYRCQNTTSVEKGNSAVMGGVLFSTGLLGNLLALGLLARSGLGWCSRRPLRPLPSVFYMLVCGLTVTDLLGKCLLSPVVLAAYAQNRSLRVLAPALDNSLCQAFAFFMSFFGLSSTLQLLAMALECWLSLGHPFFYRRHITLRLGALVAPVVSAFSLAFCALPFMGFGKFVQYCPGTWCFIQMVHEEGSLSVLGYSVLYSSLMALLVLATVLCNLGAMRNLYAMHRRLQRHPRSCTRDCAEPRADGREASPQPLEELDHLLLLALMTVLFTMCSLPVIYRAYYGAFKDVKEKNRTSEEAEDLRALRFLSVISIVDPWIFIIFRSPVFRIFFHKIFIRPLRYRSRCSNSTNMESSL
Outline: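 Human PRP with EDTA (~10 mmol/L) was spun at 1500 G for 15 min. Platelets were resuspended in PPP at 5.0 × 10⁵/µL with IBMX (8 mmol/L final) and an EP3 antagonist, then held 5 min at 37 °C. Compound was added for 10 min at 37 °C, then PGD₂ (3 µmol/L final) for 15 min. TCA stop, tri-n-octylamine extraction, cAMP EIA. IC50 derived from inhibition ratio.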

[3] = molecular target: T2, Prostaglandin D2 receptor (Mus musculus, UniProt P70263); assay: Displacement of [3H]-PGD2 from mouse DP receptor expressed in CHO cells after 20 mins by liquid scintillation counting; format: cell-based
T2 sequence (P70263 whole entry): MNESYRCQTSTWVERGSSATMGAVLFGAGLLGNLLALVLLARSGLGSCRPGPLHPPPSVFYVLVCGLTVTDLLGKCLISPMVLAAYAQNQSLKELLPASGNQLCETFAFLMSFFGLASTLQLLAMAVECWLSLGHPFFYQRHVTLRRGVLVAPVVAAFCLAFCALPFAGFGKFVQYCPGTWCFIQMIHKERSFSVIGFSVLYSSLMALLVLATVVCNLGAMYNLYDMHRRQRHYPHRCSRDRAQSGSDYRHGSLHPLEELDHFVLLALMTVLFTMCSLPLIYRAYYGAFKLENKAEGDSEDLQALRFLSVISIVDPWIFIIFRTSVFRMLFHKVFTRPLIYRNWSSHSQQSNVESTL
Outline: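 CHO-mDP membranes were incubated with 2.5 nM [³H]PGD₂ and graded compound concentrations in 25 mM HEPES-NaOH (1 mM EDTA, 5 mM MgCl₂, 10 mM MnCl₂, pH 7.4) for 20 min at room temperature. Bound ligand was collected on GF/B filters and washed with ice-cold Tris/NaCl/0.01% BSA, pH 7.4. Nonspecific binding was defined with excess unlabeled PGD₂. IC50 came from the regression curve; Ki = IC50/(1+[L]/Kd).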

[4] = molecular target: T2, Prostaglandin D2 receptor; assay: Antagonist activity at mouse prostanoid DP receptor expressed in CHO cells assessed as inhibition of PGD2-induced intracellular cAMP production after 10 mins by enzyme immunoassay; format: functional, cell-based
Outline: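 CHO cells expressing mDP seeded at 1 × 10⁵ cells/well and grown 2 days. They were rinsed and preincubated ~10 min at 37 °C in MEM with 2 µM diclofenac, then ~10 min in assay medium (MEM, 0.1% BSA, 1 mM IBMX, 2 µM diclofenac). Compound plus 10 nM PGD₂ was added for 10 min at 37 °C. TCA stop, tri-n-octylamine/chloroform extraction, cAMP by EIA. IC50 taken from % of maximal cAMP rise without compound.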

[5] = Cmax in rat at 1 mg/kg, po administered as single dose; details: in vivo
[6] = Total clearance in rat at 1 mg/kg, iv administered as single dose; format: ADME, organism-based; design: dose 1 mg/kg, route intravenous; details: in vivo
Outline: (§1)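 Fasted male rats (n = 3) received a single 1 mg/kg iv dose in 30% HP-β-CD with 5% DMSO and 1 eq NaHCO₃. Jugular blood was drawn into heparin before dosing and at 5, 15, 30 min and 1, 2, 4, 6, 8, 24 h. Plasma was obtained by centrifugation at 4 °C. Parameters came from the plasma concentration-time course.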

[7] = AUC (0 to infinity) in rat at 1 mg/kg, po administered as single dose; format: ADME, organism-based; design: time infinity, dose 1 mg/kg, route oral; details: plasma
Outline: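 Fasted male rats (n = 3) given a single oral dose of 1 mg/kg in 0.5% MC. Heparinized jugular vein blood sampled pre-dose and at 15, 30 min and 1, 2, 4, 6, 8, 24 h. Plasma separated by centrifugation at 4 °C and kept at -80 °C. AUC derived from the plasma concentration–time profile.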

[8] = Half life in rat at 1 mg/kg, po administered as single dose; format: ADME, organism-based; design: dose 1 mg/kg, route oral; details: in vivo
Outline: (§2)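 Fasted male rats (n = 3) received a single oral 1 mg/kg dose in 0.5% methylcellulose. Jugular blood was drawn into heparin before dosing and at 15, 30 min and 1, 2, 4, 6, 8, 24 h. Plasma was separated at 4 °C. Parameters came from the plasma concentration-time course.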

[9] = AUC (0 to infinity) in rat at 1 mg/kg, iv administered as single dose; format: ADME, organism-based; design: time infinity, dose 1 mg/kg, route intravenous; details: plasma
Outline: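 Single IV dose of 1 mg/kg to fasted male rats (n = 3). Vehicle: 30% HP-b-CD containing 5% DMSO with NaHCO3 (1 eq). Jugular vein blood taken in heparinized syringe pre-dose and at 5, 15, 30 min and 1, 2, 4, 6, 8, 24 h. Plasma obtained by centrifugation at 4 °C and stored at -80 °C. AUC derived from the plasma concentration–time course.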

[10] = Volume of distribution at steady state in rat at 1 mg/kg, iv administered as single dose; format: ADME, organism-based; design: dose 1 mg/kg, route intravenous; details: in vivo, read-out: Vdss; outline: as §1
[11] = Half life in rat at 1 mg/kg, iv administered as single dose; format: ADME, organism-based; design: dose 1 mg/kg, route intravenous; details: in vivo; outline: as §1
[12] = Oral bioavailability in rat at 1 mg/kg administered as single dose; format: ADME, organism-based; details: in vivo
Outline: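 Fasted male rats (n = 3) were given 1 mg/kg orally in 0.5% methylcellulose and 1 mg/kg iv in 30% HP-β-CD/5% DMSO/NaHCO₃, each as a single dose. Plasma from serial jugular samples was analysed. Bioavailability was derived from oral versus iv exposure, corrected for dose (D_po, D_iv).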

Cavia porcellus [13] = assay: Inhibition of OVA-induced vascular permeability in Hartley guinea pig conjunctiva at 1 mg/kg, po administered 1 hr before antigen challenge measured after 30 mins; format: functional
Outline: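 Male Hartley guinea pigs were sensitized ip with OVA (1 mg) plus inactivated B. pertussis. Two weeks later they were challenged topically with OVA (1%, 20 µL/eye), followed at once by Evans blue (20 mg/kg iv). Compound was given orally 1 h before challenge (n = 7). After 30 min the conjunctiva was removed, dye was extracted in DMF at 37 °C, and A620 was read against a standard curve. Dunnett's test was used.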

Cavia porcellus [14] = assay: Inhibition of PGD2-induced vascular permeability in Hartley guinea pig conjunctiva at 0.1 mg/kg, po administered 1 hr before antigen challenge measured after 30 mins; format: functional
Outline: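 Guinea pigs (n = 8) were dosed orally 1 h before topical PGD₂ challenge (20 µL/eye). 5% Evans blue (1 mL/kg iv) was given immediately after challenge. After 30 min the conjunctiva was excised and dye extracted in DMF at 37 °C, with absorbance read at 620 nm. Dunnett's test versus control.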

[15] = Cmax in rat at 1 mg/kg, po administered as single dose; format: ADME, organism-based; design: dose 1 mg/kg, route oral; details: in vivo; outline: as §2

Prostacyclin receptor, sequence (P43119 whole entry): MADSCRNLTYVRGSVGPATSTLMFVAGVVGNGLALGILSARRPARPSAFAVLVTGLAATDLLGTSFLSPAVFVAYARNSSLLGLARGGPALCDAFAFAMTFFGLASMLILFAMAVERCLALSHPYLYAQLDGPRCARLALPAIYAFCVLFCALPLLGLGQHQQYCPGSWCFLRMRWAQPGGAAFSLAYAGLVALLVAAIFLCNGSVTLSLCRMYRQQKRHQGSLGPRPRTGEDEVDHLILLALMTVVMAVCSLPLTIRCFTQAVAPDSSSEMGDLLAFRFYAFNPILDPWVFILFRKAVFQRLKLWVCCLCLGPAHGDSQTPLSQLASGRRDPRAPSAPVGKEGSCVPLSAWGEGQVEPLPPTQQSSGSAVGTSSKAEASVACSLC

Compound	Ki (Prostacyclin receptor) [µM]	IC50 [4] [nM]	also measured
CN1C[C@@H](COc2ccc(C(=O)Nc3cccc(CC(=O)O)c3)c(Cl)c2)Oc2ccccc21	2.7		
Cc1cc(OC[C@@H]2CN(C)c3ccccc3O2)ccc1C(=O)Nc1cc(CC(=O)O)ccc1Cl	1.8		solubility kinetic [1]: 129 µg/mL (≈ 268 µM)
Cc1cc(OC[C@@H]2CN(C)c3ccccc3O2)ccc1C(=O)Nc1cc(CC(=O)O)ccc1F	> 10		
Cc1ccc(CC(=O)O)cc1NC(=O)c1ccc(OC[C@@H]2CN(C)c3ccccc3O2)cc1Cl	1.4		
CN1C[C@@H](COc2ccc(C(=O)Nc3cc(CC(=O)O)ccc3Cl)c(Cl)c2)Oc2ccccc21			IC50 [2]: > 50 nM
CN1C[C@@H](COc2ccc(C(=O)n3ccc4c(CC(=O)O)cccc43)cc2)Oc2ccccc21	2.5		Ki [3]: 1700 nM
Cc1c(OC[C@@H]2CN(C)c3ccccc3O2)ccc(C(=O)Nc2cccc(CC(=O)O)c2)c1C	> 10	22	
Cc1cc(C(=O)Nc2cccc(CC(=O)O)c2)c(C)cc1OC[C@@H]1CN(C)c2ccccc2O1	> 10	28	
Cc1cc(OC[C@@H]2CN(C)c3ccccc3O2)cc(C)c1C(=O)Nc1cccc(CC(=O)O)c1	> 10	3.5	
Cc1ccc(CC(=O)O)cc1NC(=O)c1ccc(OC[C@@H]2CN(C)c3ccccc3O2)c(C)c1C	5.2	12	
Cc1ccc(CC(=O)O)cc1NC(=O)c1cc(C)c(OC[C@@H]2CN(C)c3ccccc3O2)cc1C	2.6	5.7	
Cc1ccc(CC(=O)O)cc1NC(=O)c1c(C)cc(OC[C@@H]2CN(C)c3ccccc3O2)cc1C	> 10	4.8	
Cc1c(OC[C@@H]2CN(C)c3ccccc3O2)ccc(C(=O)Nc2cc(CC(=O)O)ccc2Cl)c1C	3.5	54	Ki [3]: 28 nM
Cc1cc(C(=O)Nc2cc(CC(=O)O)ccc2Cl)c(C)cc1OC[C@@H]1CN(C)c2ccccc2O1	1.8	5.1	solubility kinetic [1]: 17 µg/mL (≈ 34.3 µM)
Cc1cc(OC[C@@H]2CN(C)c3ccccc3O2)cc(C)c1C(=O)Nc1cc(CC(=O)O)ccc1Cl	> 10	7.6	Cmax [5]: 930 ng/mL; clearance [6]: 1.6 mL/min/kg; AUC(0-inf) [7]: 8120 ng·h/mL; half-life [8]: 348 min; AUC(0-inf) [9]: 11300 ng·h/mL; Vd [10]: 0.622 L/kg; half-life [11]: 372 min; IC50 [2]: 4.4 nM; bioavailability [12]: 72%; inhibition in vivo at 1 mg/kg (Cavia porcellus [13]): 46%; Ki [3]: 6.4 nM; inhibition in vivo at 0.1 mg/kg (Cavia porcellus [14]): 55%; solubility kinetic [1]: 407 µg/mL (≈ 822 µM)
Cc1cc(OC[C@@H]2COc3ccccc3O2)cc(C)c1C(=O)Nc1cc(CC(=O)O)ccc1Cl	> 10	4.3	
Cc1cc(OC[C@@H]2COc3ccccc32)cc(C)c1C(=O)Nc1cc(CC(=O)O)ccc1Cl	> 10	1.5	
Cc1cc(OC[C@@H]2Cc3ccccc3O2)cc(C)c1C(=O)Nc1cc(CC(=O)O)ccc1Cl	> 10	14	
Cc1cc(OCC2Oc3ccccc3O2)cc(C)c1C(=O)Nc1cc(CC(=O)O)ccc1Cl	> 10	27	
CN1C[C@@H](COc2ccc(C(=O)Nc3cc(C(C)(C)C(=O)O)ccc3Cl)c(Cl)c2)Oc2ccccc21	3.3	7	IC50 [2]: 280 nM; solubility kinetic [1]: 139 µg/mL (≈ 263 µM)
Cc1cc(C(=O)Nc2cc(C(C)(C)C(=O)O)ccc2Cl)c(C)cc1OC[C@@H]1CN(C)c2ccccc2O1	3.3	43	IC50 [2]: 32 nM
Cc1cc(OC[C@@H]2CN(C)c3ccccc3O2)cc(C)c1C(=O)Nc1cc(C(C)(C)C(=O)O)ccc1Cl	> 10	0.7	clearance [6]: 1.8 mL/min/kg; AUC(0-inf) [7]: 8280 ng·h/mL; half-life [8]: 336 min; AUC(0-inf) [9]: 9520 ng·h/mL; Vd [10]: 0.669 L/kg; half-life [11]: 390 min; IC50 [2]: 8.1 nM; bioavailability [12]: 87%; Cmax [15]: 1670 ng/mL; inhibition in vivo at 0.1 mg/kg (Cavia porcellus [14]): 58%; solubility kinetic [1]: 490 µg/mL (≈ 937 µM)
Cc1cc(C(=O)Nc2cc(C3(C(=O)O)CC3)ccc2Cl)c(C)cc1OC[C@@H]1CN(C)c2ccccc2O1	1.7	26	IC50 [2]: 19 nM
Cc1cc(OC[C@@H]2CN(C)c3ccccc3O2)cc(C)c1C(=O)Nc1cc(C2(C(=O)O)CC2)ccc1Cl	> 10	1	solubility kinetic [1]: 321 µg/mL (≈ 616 µM)
CN1C[C@@H](COc2ccc(C(=O)Nc3cc(C(F)(F)C(=O)O)ccc3Cl)c(Cl)c2)Oc2ccccc21	0.52	14	
Cc1ccc2c(c1)[C@H](COc1cc(C)c(C(=O)Nc3cc(CC(=O)O)ccc3Cl)c(C)c1)CO2	> 10	24	
Cc1cc2c(CC(=O)O)cccc2n1C(=O)c1ccc(OC[C@@H]2CN(C)c3ccccc3O2)cc1			IC50 [2]: 57 nM; inhibition in vivo at 0.1 mg/kg (Cavia porcellus [14]): 67%; solubility kinetic [1]: 8.2 µg/mL (≈ 17.4 µM)
